Measurements from ChEMBL document CHEMBL1268838, “The synthesis and biologic evaluation of anti-platelet and cytotoxic β-nitrostyrenes” (Bioorg Med Chem, 2010).

Key:
[1] = Antiaggregatory activity in human platelets assessed as inhibition of thrombin-induced platelet aggregation preincubated for 3 mins before thrombin challenge by turbidimetry analysis; type: functional, cell-based
Method in brief: (§1)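 Washed platelets from ACD-anticoagulated blood of drug-free healthy volunteers, resuspended at 3 × 10⁸/ml in Tyrode's solution with Ca²⁺ 2 mM, glucose 11.1 mM and BSA 3.5 mg/ml. Platelets were stirred at 1200 rpm and 37 °C for 3 min with DMSO (0.5%, vehicle) or compound, then the inducer was added. Aggregation was read by light-transmission aggregometry. IC50 is the mean of two independent experiments (TPA lines n = 3).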

HBL-100 [2] = test: Cytotoxicity against human HBL100 cells after 72 hrs by MTT assay; type: functional, cell-based; settings: HBL-100, 72 h
Method in brief: (§2)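 MDA-MB-231 breast cancer or HBL-100 non-malignant breast epithelial cells: freshly trypsinized cells seeded at 8000 per well, with compound added from DMSO-diluted stock. After 72 h, attached cells were given MTT (0.5 mg/mL, 1 h) and solubilized in DMSO.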

MDA-MB-231 [3] = test: Cytotoxicity against human MDA-MB-231 cells at 20 uM after 72 hrs by MTT assay; type: functional; settings: MDA-MB-231, 72 h
MDA-MB-231 [4] = test: Cytotoxicity against human MDA-MB-231 cells after 72 hrs by MTT assay; type: functional, cell-based; settings: MDA-MB-231, 72 h; method in brief: as §2
[5] = Antiaggregatory activity in human platelets assessed as inhibition of collagen-induced platelet aggregation preincubated for 3 mins before collagen challenge by turbidimetry analysis; type: functional, cell-based; method in brief: as §1
HBL-100 [6] = test: Cytotoxicity against human HBL100 cells at 20 uM after 72 hrs by MTT assay; type: functional; settings: HBL-100, 72 h

Row | Structure (SMILES) | IC50 [1] [µM] | IC50 (HBL-100 [2]) [µM] | inhibition at 20 µM (MDA-MB-231 [3]) [%] | IC50 (MDA-MB-231 [4]) [µM] | IC50 [5] [µM] | inhibition at 20 µM (HBL-100 [6]) [%]
1 | CCOc1cc(/C=C/[N+](=O)[O-])ccc1O | 78.1 | > 20 | 34.4 | > 20 | 16.2 | 35.2
2 | O=[N+]([O-])/C(O)=C/c1ccccc1 | 35.5 | > 20 | 21.2 | 13.9 | 7.8 | 34.9
3 | O=[N+]([O-])C(=Cc1ccccc1)[N+](=O)[O-] | 5.7 | > 20 | – | 9.9 | 3 | 34.2
4 | COc1cc(/C=C/[N+](=O)[O-])ccc1OC(=O)c1cc(Cl)cc(Cl)c1 | 1.9 | > 20 | 20 | > 20 | 1.4 | 15.6
5 | COc1cc(/C=C/[N+](=O)[O-])ccc1OC(=O)c1ccc(F)c(F)c1F | 23 | > 20 | 3.7 | > 20 | 2.7 | 1.1
6 | COc1cc(/C=C/[N+](=O)[O-])ccc1OC(=O)c1cc(F)c(F)c(F)c1 | 1.4 | > 20 | – | 12.4 | 0.9 | 16.6
7 | COc1cc(/C=C/[N+](=O)[O-])ccc1OC(=O)c1cc(OC)c(OC)c(OC)c1 | 1.1 | > 20 | – | 13.9 | 1.1 | 47.4
8 | CCOc1cc(/C=C/[N+](=O)[O-])ccc1OC(=O)c1ccccc1 | 1.2 | 11.6 | – | 15.3 | 1 | –
9 | COc1ccc(/C=C/[N+](=O)[O-])cc1OC(=O)c1ccccc1 | 1.9 | < 10 | – | 7.7 | 0.8 | 79.8
10 | CCOc1cc(/C=C(\C)[N+](=O)[O-])ccc1OC(=O)c1ccccc1 | 0.8 | 14.6 | – | 12.1 | 1.1 | –
11 | COc1ccc(/C=C(\C)[N+](=O)[O-])cc1OC(=O)c1ccccc1 | 2.9 | 7.3 | – | 6.6 | 1 | –
12 | COc1cc(/C=C/[N+](=O)[O-])ccc1OC(=O)c1ccccc1F | 4.7 | > 20 | 26.5 | > 20 | 1.6 | 4.9
13 | COc1cc(/C=C/[N+](=O)[O-])ccc1OC(=O)c1ccccc1Cl | 1 | > 20 | 7 | > 20 | 0.6 | 8.2
14 | COc1cc(/C=C/[N+](=O)[O-])ccc1OC(=O)c1ccccc1Br | 5.4 | > 20 | 8.3 | > 20 | 2 | 10
15 | COc1cc(/C=C/[N+](=O)[O-])ccc1OC(=O)c1ccccc1C(F)(F)F | 2.5 | > 20 | 20.4 | > 20 | 1.3 | 2.4
16 | COc1cc(/C=C/[N+](=O)[O-])ccc1OC(=O)c1ccccc1C | 1.5 | > 20 | 36.3 | > 20 | 1.2 | 1.8
17 | COc1cc(/C=C/[N+](=O)[O-])ccc1OC(=O)c1ccccc1OC | 2.1 | > 10 | – | 19.4 | 0.8 | 8.8
18 | COc1cc(/C=C/[N+](=O)[O-])ccc1OC(=O)c1cccc(F)c1 | 2.6 | > 20 | 44.9 | > 20 | 1.4 | 38.2
19 | COc1cc(/C=C/[N+](=O)[O-])ccc1OC(=O)c1cccc(Cl)c1 | 1.2 | > 20 | – | 18.9 | 0.5 | 23.2
20 | COc1cc(/C=C/[N+](=O)[O-])ccc1OC(=O)c1cccc(Br)c1 | 1.3 | > 20 | 19.1 | > 20 | 0.9 | 18.2
21 | COc1cc(/C=C/[N+](=O)[O-])ccc1OC(=O)c1cccc(C(F)(F)F)c1 | 3.3 | > 20 | 34.9 | > 20 | 1.7 | 12.5
22 | COc1cc(/C=C/[N+](=O)[O-])ccc1OC(=O)c1cccc(C)c1 | 1.7 | 4.1 | – | 13.4 | 0.9 | –
